Hits are enriched below; roughly 2.1% of the tested compounds scored in any of these assays.
CCR6 antagonist: blocks CCL20-driven beta-arrestin recruitment at human CCR6; 340,000 compounds, 0.49% hits; inhibition, % at 20 µM; CHO-K1 CCR6 PathHunter beta-arrestin, luminescence, CCL20-stimulated; P51684; AID 493098;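 active = compounds whose inhibition of the agonist-driven luminescence signal at 20 µM reaches about 50%, limit read from the data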;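 also: cells stimulated with CCL20 at 14 nM final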
APJ antag: antagonists of human APJ apelin receptor. inhibition, % at 20 µM. 330,000 compounds, 0.32% hits. CHO-K1 APJ beta-arrestin complementation, luminescence;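 active = inhibition above about 40% at 20 µM, limit read from the data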;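 also: cells challenged with 10 nM apelin-13 agonist together with compound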
APJ ag: agonists of human APJ apelin receptor; P35414; CHO-K1 APJ PathHunter beta-arrestin, luminescence; 0% DMSO wells, 100% apelin; activation, % at 20 µM; 330,000 compounds, 0.11% hits; AID 2520;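 active = activation more than six SD over the plate average, tested at 20 µM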
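Test system – PathHunter CHO-K1 APJ (AGTRL-1) beta-arrestin reporter cells · Input – 1000 cells/well · Compound – single test compound dose, 20 µM final, 1% DMSO · Times – compound stimulation 90 min at 25 °C, detection 60 min · Technique – beta-gal luminescence · Read-out basis – APJ–arrestin association signal · Control set – negative DMSO alone, positive Apelin-13 at 10 nM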
CXCR6 inh: inhibitors of human CXCR6 receptor. O00574. CHO-K1 PathHunter CXCR6 beta-arrestin, luminescence. AID 602244. inhibition, % at 20 µM. 360,000 compounds, 0.36% hits; in the data active = inhibition above about 34%, passing the limit was not always enough;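 also: antagonist mode with CXCL16 agonist at 10 nM final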
Target sequence (O00574 whole entry, looked up): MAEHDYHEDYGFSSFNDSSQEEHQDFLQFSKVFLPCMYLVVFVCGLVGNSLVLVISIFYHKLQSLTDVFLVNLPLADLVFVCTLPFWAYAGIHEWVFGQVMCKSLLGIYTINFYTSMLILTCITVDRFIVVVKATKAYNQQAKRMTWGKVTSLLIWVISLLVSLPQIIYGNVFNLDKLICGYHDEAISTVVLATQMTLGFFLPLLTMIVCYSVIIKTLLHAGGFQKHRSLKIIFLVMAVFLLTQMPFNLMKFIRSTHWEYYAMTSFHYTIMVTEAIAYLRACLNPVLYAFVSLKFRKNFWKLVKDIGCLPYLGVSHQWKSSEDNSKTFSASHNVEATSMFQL
EBI2 antag: antagonists of human EBI2 receptor. EBI2 beta-arrestin recruitment, luminescence, 7a,25-OHC stimulated. inhibition, % at 5 µM. P32249. 360,000 compounds, 0.81% hits; in the data active = inhibition above about 38%;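 also: enzyme fragment complementation signal reports receptor beta-arrestin coupling in cells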
HTR2A ag: activates the mouse 5-HT2A serotonin receptor; P35363; CHO-K1 mHTR2A beta-arrestin complementation, luminescence; percent of 30 µM serotonin response; activation, % at 7.6 µM; 360,000 compounds, 0.66% hits;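 active = activation above a run cutoff, the mean activation of all tested compounds plus 3 SD, cut at about 14% in these data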
EBI2 antag conf: confirmation of human EBI2 receptor antagonists. shares compounds with EBI2 antag. 2,400 compounds, 29% hits. inhibition, % at 5 µM. EBI2 beta-arrestin luminescence, 7a,25-OHC antagonism;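 active = inhibition of at least 50%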
EBI2 ag: counter-screen for EBI2 antagonists: EBI2 agonist activity | AID 652000 | EBI2-expressing cells, agonist mode, luminescence, 60 min; 0% vehicle, 100% 7α,25-dihydroxycholesterol control | activation, % at 5 µM | 2,400 tested, under 10 active | shares compounds with EBI2 antag;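 active = activation of at least 50%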
bGal cs: counter-screen for EBI2 antagonists: E. coli beta-galactosidase inhibition; purified beta-galactosidase, luminescent Galacton Star, 15 min; shares compounds with EBI2 antag; 2,400 compounds, 1% hits; inhibition, % at 5 µM;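 active = replicate-average signal at least 3 plate SD below neutral wells, shown as high inhibition, flagging enzyme-inhibiting false positives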;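 also: higher means stronger loss of beta-gal luminescence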
Each line names hits and unclear results; the compound was inactive in the other large screens (follow-up assays come after a bar, where shown).

O=C(/C=C/c1ccc(F)cc1)c1cc(Br)ccc1O	none
O=C(COc1ccc(Cl)cc1)N1CCN(S(=O)(=O)c2cc(F)ccc2F)CC1	EBI2 antag 87 (no result: CCR6 antagonist, APJ antag, APJ ag) | EBI2 antag conf 68 | EBI2 ag inactive | bGal cs inactive
O=C(COc1ccccc1)N1CCN(S(=O)(=O)c2ccc(Br)cc2)CC1	EBI2 antag 64 | EBI2 antag conf inactive | EBI2 ag inactive | bGal cs inactive
COc1ccc([C@H]2CC(=O)C=C(c3ccc4c(c3)sc3ccccc34)C2)cc1	EBI2 antag 55 | EBI2 antag conf inactive | EBI2 ag inactive | bGal cs inactive
CCCCn1nnnc1C(c1ccc(OC)cc1)N1CCN(C/C=C/c2ccccc2)CC1 (configuration not stated)	EBI2 antag 58 (no result: CCR6 antagonist, APJ antag, APJ ag) | EBI2 antag conf inactive | EBI2 ag inactive | bGal cs inactive
O=C(CN(C(=O)C1CSC(=O)C1)c1ccc(F)cc1)NCc1ccc2c(c1)OCO2 (configuration not stated)	none
Cc1ccc(S(=O)(=O)N2CCCN(C(=O)c3cc4ccccc4[nH]3)CC2)cc1	EBI2 antag 54 | EBI2 antag conf inactive | EBI2 ag inactive | bGal cs inactive
Cc1ccc2nc(-c3ccccc3Cl)cc(C(=O)Nc3cc(C)on3)c2c1	EBI2 antag 60 | EBI2 antag conf inactive | EBI2 ag inactive | bGal cs inactive
Cc1cc(SCC(=O)Nc2ccc(O)cc2)n2ncc(-c3ccccc3)c2n1	none
COc1ccccc1NC(=S)N(Cc1ccco1)Cc1cc2cccc(C)c2[nH]c1=O	none
COCCOc1ccc(C(F)(F)F)cc1NC(=O)COC(=O)Cc1c[nH]c2ccccc12	EBI2 antag 82 | EBI2 antag conf inactive | EBI2 ag inactive | bGal cs inactive
S=C(NCc1cccnc1)Nc1ccc(Oc2ccc(Cl)cc2)cc1	EBI2 antag 46 | EBI2 antag conf inactive | EBI2 ag inactive | bGal cs inactive
COc1ccc(C(=O)CSc2nc3ccccc3n2CC(=O)c2ccccc2)cc1	none
COc1ccc(-n2nnnc2C(c2ccccc2OC(F)(F)F)N2CCN(C/C=C/c3ccccc3)CC2)cc1 (configuration not stated)	EBI2 antag 90 (no result: CCR6 antagonist, APJ antag, APJ ag) | EBI2 antag conf 55 | EBI2 ag inactive | bGal cs inactive
CCc1ccc(S(=O)(=O)/N=C2\C=C(Nc3ccc(C(=O)O)cc3)C(=O)c3ccccc32)cc1	none
CSc1ccccc1OCc1cc(C(=O)N2CCCC2c2nonc2C)no1 (configuration not stated)	none
CCOC(=O)Cc1csc(NC(=O)/C=C/c2ccc(OC)cc2)n1	EBI2 antag 46 | EBI2 antag conf inactive | EBI2 ag inactive | bGal cs inactive
COc1cccc(NC(=O)c2nc(S(C)(=O)=O)ncc2Cl)c1	none
COc1ccc2sc3ccccc3c(=O)c2c1	none
Cc1ccc2c(c1)NC(=O)C(CC(=O)Nc1ccc(CN3CCC(C)CC3)cc1)O2 (configuration not stated)	none
O=[N+]([O-])c1c(NCCCO)cc(N2CCCCCC2)c2nonc12	none
COc1ccc([C@H]2CC(=O)C=C(c3ccccc3)C2)cc1	EBI2 antag 41 | EBI2 antag conf inactive | EBI2 ag inactive | bGal cs inactive
COCCN(C(=S)Nc1cccc(C)c1)C(C)c1cccs1 (configuration not stated)	none
CCCCn1nnnc1C(c1cccs1)N1CCN(C/C=C/c2ccccc2)CC1 (configuration not stated)	EBI2 antag 44 (no result: CCR6 antagonist, APJ antag, APJ ag) | EBI2 antag conf inactive | EBI2 ag inactive | bGal cs inactive
